Experiment [1] has as its target T1, E3 ubiquitin-protein ligase XIAP (Homo sapiens, UniProt P98170). Description: Inhibition of XIAP-Bir3 domain at 100 uM by TR-FRET assay. Put shortly:
(§1)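 TR-FRET displacement. BIR3 protein (10 nM) and biotin-lc-GGIPVA SMAC peptide (10 nM) mixed with compound in DMSO, 1 h at 4 °C. Eu-antibody conjugate (5 nM) and APC-streptavidin (2 nM) then added, incubated overnight at 4 °C. Excitation 340 nm, emission 665 nm. Screen at 100, 10, 1 and 0.1 μM; actives run as 6–7-point dilutions in duplicate.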
(In TR-FRET formats the signal depends on donor and acceptor labels being close together.)

Experiment [2] addresses T1, E3 ubiquitin-protein ligase XIAP. Description: Inhibition of XIAP-Bir3 domain at 10 uM by TR-FRET assay. Put shortly: as §1
Another experiment has as its system MDA-MB-231. The experiment in a line: Cytotoxicity against human ER-negative MDA-MB-231 cells assessed as cell viability after 72 hrs. The experiment is classed as functional, cell-based. Conditions: MDA-MB-231, 72 h. A digest of the protocol: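 MDA-MB-231 (ER-negative) kept in DMEM + 10% FBS at 37 °C, 5% CO2. Seeded at 5000 cells/well and left overnight, then exposed for 72 h to a range of compound concentrations in serum-free DMEM (final DMSO 0.1%). Viability read by ATPlite one-step luminescence, four replicates. IC50 obtained by curve fitting.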

Experiment [3] concerns the target T1, E3 ubiquitin-protein ligase XIAP. The experiment in a line: Inhibition of XIAP-Bir3 domain by calorimetric titration assay. A digest of the protocol:
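ITC at 25 °C. Purified XIAP BIR3 (100 μM) in the cell, compound (1 mM) in the syringe, both in degassed PBS pH 7.4. Blank-subtracted, normalized heats fitted to a single-site model; Kd taken as 1/Ka.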

For experiment [4] the target is unchanged. The experiment in a line: Inhibition of XIAP-Bir3 domain by NMR titration. A digest of the protocol:
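NMR Kd. 1H chemical-shift changes of resolved BIR3 resonances (BIR3 at 100 μM) followed across ligand concentrations, at least six points. Kd from a nonlinear least-squares fit of fractional bound population versus total ligand, single-site model. 2D [15N,1H]HSQC acquired at 300 K.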

The target is the same in experiment [5]. The experiment in a line: Inhibition of XIAP by FP assay.
Experiment [6] shares this target. The experiment in a line: Inhibition of XIAP by FRET assay. A digest of the protocol: as §1
For another experiment, the system named is RPMI-8226. The experiment in a line: Cytotoxicity against human RPMI8226 cells assessed as cell viability. It counts as functional, cell-based.
The next experiment concerns Jurkat. Description: Cytotoxicity against human Jurkat cells assessed as cell viability. It counts as functional, cell-based.

Broadly, the inhibition is how much of the control response was suppressed. Lower therefore signals little suppression. For orientation: IC50 means the concentration that gives 50% inhibition. The term Kd denotes the concentration at which binding is half-saturated. Low readings indicate tighter binding, high ones weaker binding.

T1 sequence (P98170 whole entry, the tested form may be a part): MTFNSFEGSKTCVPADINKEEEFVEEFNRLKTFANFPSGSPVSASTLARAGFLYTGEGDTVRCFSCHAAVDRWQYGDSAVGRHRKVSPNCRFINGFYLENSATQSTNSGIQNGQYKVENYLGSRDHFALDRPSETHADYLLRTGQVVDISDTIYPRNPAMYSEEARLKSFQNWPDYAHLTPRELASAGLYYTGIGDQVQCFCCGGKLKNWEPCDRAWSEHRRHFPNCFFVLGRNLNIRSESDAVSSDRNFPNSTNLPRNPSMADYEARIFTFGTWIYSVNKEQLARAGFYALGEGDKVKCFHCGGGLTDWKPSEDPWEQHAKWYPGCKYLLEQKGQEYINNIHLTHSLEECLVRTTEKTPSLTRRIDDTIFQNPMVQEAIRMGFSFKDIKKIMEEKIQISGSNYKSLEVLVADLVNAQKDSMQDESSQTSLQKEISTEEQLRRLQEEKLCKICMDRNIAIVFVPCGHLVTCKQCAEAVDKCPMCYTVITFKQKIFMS

For `CCN1CCN(C(=O)[C@@H](NC(=O)[C@H](C)N)C(C)C)C(C(=O)NC(c2ccccc2)c2ccccc2)C1` (stereo partly specified), the inhibition in experiment [1] came to 96.9%; in [2], 77.2%. The IC50 with MDA-MB-231 is above 50 µM. Besides, the Kd in experiment [3] turned out to be 21.6 µM; in [4], 27.7 µM.

As for `CN[C@@H](C)C(=O)NC1CCC[C@H]2[C@@H](Cc3ccccc3)C[C@@H](C(=O)N[C@@H]3CCCc4ccccc43)N2C1=O` (stereo partly specified), the affinity in experiment [5], expressed as Kd, was 0.031 µM. The IC50 in the experiment with MDA-MB-231 was 0.026 µM.

Take `CN[C@@H](C)C(=O)N[C@H](C(=O)N1CC[C@H]2CN(CCc3ccccc3)CC[C@H]21)C1CCCCC1`: the 50% inhibitory concentration (IC50) in experiment [6] was determined as 0.28 µM; in the experiment on RPMI-8226, 30 µM.

Regarding `CC(C)[C@H](NC(=O)[C@H](C)N)C(=O)N1CCCN(C2CCCCC2)CC1C(=O)NC(c1ccccc1)c1ccccc1` (stereo partly specified), the inhibition in [1] came to 82.5%; in experiment [2], 15.6%. Further, in the experiment on MDA-MB-231, the IC50 is above 50 µM.

For `CC(C)[C@H](NC(=O)[C@H](C)N)C(=O)N1CCN(Cc2ccccc2)CC1C(=O)NC(c1ccccc1)c1ccccc1` (stereo partly specified), in the experiment with MDA-MB-231, the 50% inhibitory concentration (IC50) amounted to 31 µM.

`CN[C@@H](C)C(=O)NC1CCC[C@H]2SC[C@@H](C(=O)Nc3cc(C)nn3-c3ccccc3)N2C1=O` (stereo partly specified): the IC50 in the experiment with MDA-MB-231 amounted to 2 µM.

As for `CC(C)[C@H](NC(=O)[C@H](C)N)C(=O)N1C(C(=O)NC(c2ccccc2)c2ccccc2)CSC1(C)C` (stereo in doubt), the inhibition was found to be 83.6% in [1] and 16.7% in [2].

As to `CC(C)C(NC(=O)[C@H](C)N)c1nc(C(=O)NCc2ccccc2)cs1` (stereo partly specified), the results for the inhibition in experiment [1] and in experiment [2] were 23.4% and 19.9%, respectively. Besides, the IC50 with MDA-MB-231 is above 50 µM.

For `CC(C)[C@H](NC(=O)[C@H](C)N)C(=O)N1C(C(=O)NC(c2ccccc2)c2ccccc2)CSC1(C)C` (stereo in doubt; 9) [listing 1 of 2 here], the inhibition in [1] is 83.2%; in [2], 15.8%.

Regarding `CC(C)[C@H](NC(=O)[C@H](C)N)C(=O)N1C(C(=O)NC(c2ccccc2)c2ccccc2)CSC1(C)C` (single isomer, unassigned; diastereomer A), the inhibition in experiment [1] came out at 97.1%; in experiment [2] it was 67.4%.

`COc1ccc(CCN2CCC[C@H]2CN(C(=O)Nc2ccccc2)[C@@H](CNC(=O)Nc2ccccc2)CC2CCCCC2)cc1`: the IC50 with Jurkat worked out at 5 µM.

Take `CC(C)C(NC(=O)[C@H](C)N)c1nc(C(=O)NCc2ccccc2)c(-c2ccccc2)s1` (stereo partly specified): the inhibition in experiment [1] worked out at 97.2%; in experiment [2], 58%. Moreover, the IC50 with MDA-MB-231 is above 50 µM.

In the case of `CC(C)[C@H](NC(=O)[C@H](C)N)C(O)c1nnnn1CCc1ccccc1` (stereo partly specified), the inhibition in experiment [1] worked out at 20.7%; in experiment [2], 15%. Moreover, in the experiment on MDA-MB-231, the IC50 was above 50 µM.

Regarding `CC(C)[C@H](NC(=O)[C@H](C)N)C(=O)N1C(C(=O)NC(c2ccccc2)c2ccccc2)CSC1(C)C` (stereo in doubt; 9) [listing 2 of 2 here], in the experiment with MDA-MB-231, the IC50 was above 50 µM.
